These results are taken from ChEMBL document CHEMBL4699442, “Discovery of Soft-Drug Topical Tool Modulators of Sphingosine-1-phosphate Receptor 1 (S1PR1)” (ACS Med Chem Lett, 2019).

Series [1] can be described thus: Metabolic stability in human skin S9 cells assessed as half life at 0.5 uM incubated for 180 mins by UPLC-MS/MS analysis. As to conditions: s9, 3 h. Type of series: ADME, subcellular, Zone of skin. Put shortly:
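Skin S9 fraction was incubated with compound in the presence of enzymatic cofactors. Stability was followed over 180 min, n = 1.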

Series [2] in a line: Lipophilicity, logD of compound at pH 7.4 by RP-HPLC analysis. Type of series: physicochemical. As to conditions: buffer.
Series [3] can be described thus: Metabolic stability in human Hepatocyte assessed as intrinsic clearance at 1 uM incubated for 90 mins by UPLC-MS/MS analysis. The class given is ADME, tissue-based. As to conditions: hepatocytes. The method in brief: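 Human hepatocytes were incubated with compound to capture phase 2 and other metabolism.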
The nature of series [4]: Dissociation constant, pKa of compound by potentiometric fast UV-metric titration method. Type of series: physicochemical.
Series [5] in a line: Stability of compound in DMSO assessed as decrease in purity incubated for 24 hrs. The class given is physicochemical. Put shortly:
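Compound was held in DMSO solution and its stability judged after 24 h. Single determination, n = 1.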

For the compound `CCC/N=C1\S/C(=C\c2ccc(OC(C)=O)c(Br)c2)C(=O)N1c1ccccc1C`, the t1/2 in series [1] is 8.8 min.

For the compound `CCC/N=C1\S/C(=C\c2ccc(OC(=O)C(C)(C)C)c(C)c2)C(=O)N1c1ccccc1C`, the t1/2 in series [1] is recorded as over 180 min.

With `CCC/N=C1\S/C(=C\c2ccc(OC(C)=O)c(C(F)(F)F)c2)C(=O)N1c1ccccc1C`, the t1/2 in series [1] is recorded as 8.3 min.

Usually logD stands for lipophilicity at a set pH, counting ionised and neutral species. `CCC/N=C1\S/C(=C\c2ccc(O)c(Cl)c2)C(=O)N1c1ccccc1OC`: in series [2], the logD was determined as 3.3.

In turn, `Cc1ccccc1N1C(=O)/C(=C/c2ccc(O)c(Cl)c2)S/C1=N\CCCF` came in with a logD in series [2] of 3.4.

`CCC/N=C1\S/C(=C\c2ccc(OC(=O)CCO)c(C)c2)C(=O)N1c1ccccc1C`: the t1/2 in series [1] is given as 8.2 min.

As usually defined, the pKa is the pH at which an ionisable group is half protonated. A higher pKa goes with a weaker acid or stronger base. Regarding `CCC/N=C1\S/C(=C\c2ccc(O)cc2)C(=O)N1c1ccccc1C`, the CLH in series [3] is 1.7 mL/min/g. Further, the log distribution coefficient (logD) in series [2] amounted to 3.5. The compound also displayed a pKa in series [4] of 8.3.

Regarding `CCC/N=C1\S/C(=C\c2ccc(O)c(Cl)c2)C(=O)N1C1CCOCC1`, the logD in series [2] is 3.7.

With `CCC/N=C1\S/C(=C\c2ccc(OC(=O)C(C)C)c(C)c2)C(=O)N1c1ccccc1C`, in series [1], the t1/2 is recorded as 21 min.

In the case of `CCC/N=C1\S/C(=C\c2ccc(O)c(C(F)(F)F)c2)C(=O)N1c1ccccc1C`, in series [3], the CLH was 4.2 mL/min/g. This compound displayed a logD in series [2] of 3.8. This compound showed a pKa in series [4] of 6.6.

Turning to `CCC/N=C1\S/C(=C\c2ccc(O)c(C)c2)C(=O)N1c1ccccc1C`, the CLH in series [3] was 31 mL/min/g. Further, in series [2], the logD is 3.8. Besides, the pKa in series [4] is 8.5.

Take `CCC/N=C1\S/C(=C\c2ccc(OC(C)=O)c(C)c2)C(=O)N1c1ccccc1C`: in series [1], the t1/2 was 7.3 min.

In the case of `CCC/N=C1\S/C(=C\c2ccc(OC(=O)COC)c(C)c2)C(=O)N1c1ccccc1C`, the Stabilty result in series [5] was “Unstable”.

As for `CCC/N=C1\S/C(=C\c2ccc(O)cn2)C(=O)N1c1ccccc1C`, the CLH in series [3] was 7.9 mL/min/g. In series [2], the logD is 3. For the same compound, in series [4], the pKa came out at 7.1.

As to `CCC/N=C1\S/C(=C\c2ccc(O)c(Cl)c2)C(=O)N1C(C)C`, the logD in series [2] is over 4.3.

Regarding `CCC/N=C1\S/C(=C\c2ccc(O)c(Cl)c2)C(=O)N1C1CC1`, the logD in series [2] worked out at 3.4.

`COCC/N=C1\S/C(=C\c2ccc(O)c(Cl)c2)C(=O)N1c1ccccc1C`: the logD in series [2] turned out to be 2.9.

As to `CCC/N=C1\S/C(=C\c2ccc(OC[C@H](O)CO)c(Cl)c2)C(=O)N1c1ccccc1C` [PONESIMOD], in series [1], the t1/2 is reported as over 180 min.

As for `CCC/N=C1\S/C(=C\c2ccc(O)c(Cl)c2)C(=O)N1c1ccccc1O`, the logD in series [2] stood at 2.7.

With `CCC/N=C1\S/C(=C\c2ccc(O)c(Br)c2)C(=O)N1c1ccccc1C`, in series [3], the CLH came out at 6 mL/min/g. The same compound had a logD in series [2] of 3.9. For the same compound, the pKa in series [4] turned out to be 6.4.

For `CCC/N=C1\S/C(=C\c2ccc(O)c(Cl)c2)C(=O)N1C1CCN(C)C(=O)C1` (racemic), the log distribution coefficient (logD) in series [2] was determined as 0.6.

With `CCC/N=C1\S/C(=C\c2ccc(O)c(C(C)C)c2)C(=O)N1c1ccccc1C`, the CLH in series [3] was 12 mL/min/g. Also, the logD in series [2] is 4.3. In addition, in series [4], the pKa amounted to 8.6.

With `CCC/N=C1\S/C(=C\c2ccc(OC(=O)CCOC)c(C)c2)C(=O)N1c1ccccc1C`, the t1/2 in series [1] is reported as 4.8 min.

For `CCC/N=C1\S/C(=C\c2ccc(O)c(Cl)c2)C(=O)N1c1ccccc1C`, the CLH in series [3] worked out at 8.4 mL/min/g. In addition, in series [2], the logD was determined as 3.8. The pKa in series [4] is 6.8.

As for `CCC/N=C1\S/C(=C\c2ccc(OC(=O)CN(C)C)c(C)c2)C(=O)N1c1ccccc1C`, the Stabilty entry in series [5] is “Unstable”.

`Cc1ccccc1N1C(=O)/C(=C/c2ccc(O)c(Cl)c2)S/C1=N\C1COC1`: the logD in series [2] came out at 2.6.

In series [2], `Cc1ccccc1N1C(=O)/C(=C/c2ccc(O)c(Cl)c2)S/C1=N\CCO` registered a logD of 1.9.

The compound `CCC/N=C1\S/C(=C\c2ccc(O)c(Cl)c2)C(=O)N1C1CCS(=O)(=O)CC1` yielded a logD in series [2] of 2.6.
